We go through 14 molecules from PubChem BioAssay.

Active and inactive are the calls of the source.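 The calls were made as follows, unless noted: active = viability at or below 10% of carrier control in both of two separate runs; inconclusive = viability at or below 10% in only one of the two runs; inactive = the rest.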

Test [1] can be described thus: Her2 expression decrease, cell viability multiplex – SKBR3 breast tumor cells, AlphaScreen, ATP viability, primary screen (AID 461;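 active = Her2 level under about 52% in both replicate screens, with viability over 70% of control, limit read from the data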;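 as to Her2 level: lower value means less Her2 protein in the cells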;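 as to viability: percent of carrier control wells set as 100% viability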). The settings on record: SKBR3 Her2 protein level, 18-24 h, measured here: SKBR3 viability, ATP luminescence, at 10 µM.
For test [2], the target named is Receptor tyrosine-protein kinase erbB-2 (Homo sapiens) (UniProt P04626). The description is as above. The settings on record: 18-24 h, at 10 µM, stronger effect = lower value.
Sequence of Receptor tyrosine-protein kinase erbB-2 (Homo sapiens) (P04626 whole entry, looked up): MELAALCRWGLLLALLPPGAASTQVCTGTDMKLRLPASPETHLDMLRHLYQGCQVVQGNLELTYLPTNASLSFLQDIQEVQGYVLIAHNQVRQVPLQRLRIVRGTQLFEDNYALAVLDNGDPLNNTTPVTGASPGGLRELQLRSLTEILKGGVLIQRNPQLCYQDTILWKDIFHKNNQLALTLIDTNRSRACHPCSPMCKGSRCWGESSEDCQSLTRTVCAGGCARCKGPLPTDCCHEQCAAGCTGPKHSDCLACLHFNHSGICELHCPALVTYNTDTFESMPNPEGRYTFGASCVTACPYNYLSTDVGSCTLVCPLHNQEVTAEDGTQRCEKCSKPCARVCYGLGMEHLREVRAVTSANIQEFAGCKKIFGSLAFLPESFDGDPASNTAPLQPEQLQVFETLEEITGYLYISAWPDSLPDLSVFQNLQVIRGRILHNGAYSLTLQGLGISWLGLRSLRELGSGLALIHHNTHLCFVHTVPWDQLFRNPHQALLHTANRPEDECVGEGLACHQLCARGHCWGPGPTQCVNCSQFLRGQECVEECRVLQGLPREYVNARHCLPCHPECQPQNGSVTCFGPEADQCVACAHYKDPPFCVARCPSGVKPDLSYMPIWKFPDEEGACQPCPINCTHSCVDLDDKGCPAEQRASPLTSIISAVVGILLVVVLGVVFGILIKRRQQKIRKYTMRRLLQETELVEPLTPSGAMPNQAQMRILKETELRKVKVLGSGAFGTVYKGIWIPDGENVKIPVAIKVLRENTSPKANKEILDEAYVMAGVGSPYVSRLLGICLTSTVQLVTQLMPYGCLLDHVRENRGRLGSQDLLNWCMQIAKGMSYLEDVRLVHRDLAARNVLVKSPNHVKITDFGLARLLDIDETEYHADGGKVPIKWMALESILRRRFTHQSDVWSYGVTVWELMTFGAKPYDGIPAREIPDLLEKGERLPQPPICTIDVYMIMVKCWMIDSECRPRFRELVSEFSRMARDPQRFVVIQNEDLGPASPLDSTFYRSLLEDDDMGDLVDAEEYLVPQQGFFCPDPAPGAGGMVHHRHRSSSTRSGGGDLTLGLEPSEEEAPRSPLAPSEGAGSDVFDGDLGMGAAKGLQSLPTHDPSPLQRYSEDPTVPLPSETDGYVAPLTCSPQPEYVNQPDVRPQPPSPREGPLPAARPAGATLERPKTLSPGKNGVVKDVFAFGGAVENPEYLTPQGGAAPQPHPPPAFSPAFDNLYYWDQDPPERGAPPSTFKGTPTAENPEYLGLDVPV
Test [3] can be described thus: reduced viability of SK-BR-3 breast cancer cells – cell-based, 24 h, human, pilot screen (AID 572).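 Also: compound exposure lasted between 18 and 24 h rather than exactly 24 h; 100% = carrier-treated control wells.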 The following applies: SK-BR-3 viability, CellTiter-Glo luminescence, at 10 µM, stronger effect = lower value.
Test [4] is described as follows: HUVEC growth inhibition – cell-based, human, primary screen (AID 575;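 active = viability at or below 30% in both replicate assays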;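 also: 100% = median of untreated cell wells with 0.1% DMSO on each plate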). The following applies: HUVEC proliferation, CellTiter-Glo luminescence, 72 h; at 10 µM; stronger effect = lower value. In a few lines:
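system = HUVEC primary cells | amount = 1250 cells/well | buffer or medium = supplemented EBM, 2% fetal bovine serum | dosing = single-point 10 µM, DMSO 0.1% final | times = 72 h compound incubation | detection = CTG luminescence | read-out = % viability relative to median vehicle-well signal on each plate | control set = vehicle and MePR control wells | format = collagen-coated 384-well format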

The nature of test [5]: H69AR cell proliferation blockers – human, duplicate replicates, primary screen (AID 580;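 active = viability at or under a set limit in both replicates, limit being median viability minus 3 SD, cut at about 48% in these data, passing the limit was not always enough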;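 also: 100% = mean luminescence of untreated wells and 0% = no signal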). The settings on record: H69AR lung tumor cells viability, ATP luminescence, 72 h; at 10 µM; stronger effect = lower value.
Test [6] can be described thus: MRP1 drug-resistance reversers in H69AR cells – cell-based, doxorubicin co-treatment, pilot screen (AID 601;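 active = viability loss from added drug above about 55%, and viability with drug at most 40%, in both replicates, limit read from the data, passing the limit was not always enough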). The settings on record: CellTiter-Glo, 72 h, at 10 µM; for differential viability (reversal): stronger effect = higher value. On the technique in general: ATP-based viability assays read luminescence as a measure of living cells.
Test [7] can be described thus: yeast transport mutant growth inhibition pilot in 384-well plates, post-Golgi transport modulator project (AID 636; in the data active = inhibition above about 31%). The settings on record: absorbance 615 nm, about 18 h, stronger effect = higher value.
A short description of test [8]: growth suppression of yeast trafficking mutant, preliminary HTS, modulators of trafficking downstream of Golgi apparatus project, 1536-format plate, OD 615 nm (AID 637; in the data active = inhibition above about 30%). The settings on record: yeast transport mutant growth, absorbance 615 nm, 18 h; stronger effect = higher value.
The mark [9] stands for this setting: H69AR cells + 2 uM doxorubicin, measured here: viability with 2 uM doxorubicin, stronger effect = lower value.
[10] abbreviates: H69AR cells, compound alone cytotoxicity.

For the molecule `c1ccc(CCNc2ccc3nncn3n2)cc1`, the viability (usually a read-out of living cells in per cent, often relative to untreated cells) in test [1] is 82%; in test [3], 82% (inactive); in test [4], 95.6% (inactive); in test [5] it was 86.5% (inactive); in test [6] (setting [9]) it was 83%; in test [6] (setting [10]) it was 86.5%. For the same molecule, in test [2], the Her2 level is 89.5% (inactive). Further, the differential viability (reversal) in test [6] (H69AR cells + 2 uM doxorubicin) is 3.48% (inactive). The inhibition (in general, the relative decrease from the control value, in per cent) is -2.53% (inactive) in test [7] and 0.98% (inactive) in test [8].
Regarding `CN(C)S(=O)(=O)N1CCN(c2cccc(Cl)c2)CC1`, the viability was 112% in test [1]; 112% (inactive) in test [3]; 92% (inactive) in test [4]; 91% (inactive) in test [5]; 106% in test [6] (setting [9]); 91% in test [6] (setting [10]). Moreover, the Her2 level in test [2] was 101% (inactive). Besides, in test [6] (H69AR cells + 2 uM doxorubicin), the differential viability (reversal) is -15% (inactive). Further, the inhibition in test [7] is 0% (inactive); in test [8], 27% (inactive).
Regarding `CCCC(O)(CCN(C)C)c1ccc(OC)cc1` (stereo not given), the viability is 89% in test [1]; 89% (inactive) in test [3]; 98.5% (inactive) in test [4]; 88.3% (inactive) in test [5]; 84% in test [6] (setting [9]); 88.3% in test [6] (setting [10]). For the same molecule, the Her2 level in test [2] is 79.5% (inactive). Further, the differential viability (reversal) in test [6] (H69AR cells + 2 uM doxorubicin) is 4.26% (inactive). Also, the inhibition in test [7] was -0.26% (inactive); in test [8] it was 0.48% (inactive).
As to `Cc1cccc(OCCCc2c(C)n[nH]c2C)c1`, the viability in test [1] was 102%; in test [3], 102% (inactive); in test [4], 121% (inactive); in test [5], 98.7% (inactive); in test [6] (setting [9]), 78.4%; in test [6] (setting [10]) it was 98.7%. Moreover, in test [2], the Her2 level was 118% (inactive). The differential viability (reversal) in test [6] (H69AR cells + 2 uM doxorubicin) is 20.4% (inactive). In addition, the inhibition in test [7] was 5.32% (inactive); in test [8], -8% (inactive).
In the case of `CCOc1ccccc1N(CC(=O)NC1CCCC1)C(=O)CCCC(=O)Nc1ccccn1`, the viability in test [1] was 91%; in test [3], 91% (inactive); in test [4], 106% (inactive); in test [5], 112% (inactive); in test [6] (setting [9]), 96.3%; in test [6] (setting [10]), 112%. Further, in test [2], the Her2 level was 93.5% (inactive). Further, in test [6] (H69AR cells + 2 uM doxorubicin), the differential viability (reversal) was 15.3% (inactive). Besides, the values for the inhibition in test [7] and in test [8] were -2.16% (inactive) and 6.03% (inactive), respectively.
`CC(C)c1ccc(S(=O)(=O)N2CCN(CCC(=O)Nc3ccc(N(C)C)cc3)CC2)cc1`: the viability in test [1] was 100%; in test [3], 100% (inactive); in test [4] it was 66.8% (inactive); in test [5], 60.6% (inactive); in test [6] (setting [9]), 20.4%; in test [6] (setting [10]), 60.6%. Besides, the Her2 level in test [2] was 93% (inactive). In test [6] (H69AR cells + 2 uM doxorubicin), the differential viability (reversal) was 40.2% (inactive). Further, the results for the inhibition in test [7] and in test [8] were -3.29% (inactive) and -4.67% (inactive), respectively.
Take `COc1ccc(NCc2nnc(SCC(=O)Nc3cc(C)cc(C)c3)o2)cc1`: the viability in test [1] was 112%; in test [3], 112% (inactive); in test [4], 70% (inactive); in test [5] it was 81.9% (inactive); in test [6] (setting [9]), 85.6%; in test [6] (setting [10]), 81.9%. The Her2 level in test [2] is 90.5% (inactive). Further, in test [6] (H69AR cells + 2 uM doxorubicin), the differential viability (reversal) was -3.66% (inactive). In addition, the inhibition in test [7] is -6.53% (inactive); in test [8], -1.64% (inactive).
Take `CCOC(=O)c1[nH]c(C)c(C(=O)NCC2CCCO2)c1C` (stereo not given): the viability in test [1] was 99%; in test [3] it was 99% (inactive); in test [4] it was 108% (inactive); in test [5], 101% (inactive); in test [6] (setting [9]) it was 91.3%; in test [6] (setting [10]), 101%. Besides, the Her2 level in test [2] was 92% (inactive). The differential viability (reversal) in test [6] (H69AR cells + 2 uM doxorubicin) was 9.65% (inactive). Also, the inhibition was -2.47% (inactive) in test [7] and -0.32% (inactive) in test [8].
As to `Cc1ccc(NC(=O)N2CCC(c3nc4c(nnn4Cc4cccc(Cl)c4)c(=O)[nH]3)CC2)cc1`, the viability in test [1] was 81.5%; in test [3] it was 81.5% (inactive); in test [4] it was 61.8% (inactive); in test [5], 85.2% (inactive); in test [6] (setting [9]), 65.6%; in test [6] (setting [10]) it was 85.2%. Also, in test [2], the Her2 level was 76.5% (inactive). In test [6] (H69AR cells + 2 uM doxorubicin), the differential viability (reversal) is 19.6% (inactive). Moreover, the values for the inhibition in test [7] and in test [8] were -0.13% (inactive) and -1.45% (inactive), respectively.
Regarding `Cc1ccc2[nH]c(=O)c(CN(CCCN3CCOCC3)C(=O)Nc3cccc(Cl)c3)cc2c1`, the viability was 75.5% in test [1]; 75.5% (inactive) in test [3]; 47% (inactive) in test [4]; 55.4% (inactive) in test [5]; 49.9% in test [6] (setting [9]); 55.4% in test [6] (setting [10]). Besides, the Her2 level in test [2] was 75% (inactive). The differential viability (reversal) in test [6] (H69AR cells + 2 uM doxorubicin) was 5.47% (inactive). Moreover, the inhibition in test [7] was -3.33% (inactive); in test [8], 2.13% (inactive).
As for `CCN(CC(=O)Nc1ccc(S(N)(=O)=O)cc1)S(=O)(=O)c1cc(C)ccc1OC`, the viability in test [1] is 76.5%; in test [3], 76.5% (inactive); in test [4], 109% (inactive); in test [5], 114% (inactive); in test [6] (setting [9]), 99.2%; in test [6] (setting [10]), 114%. In addition, the Her2 level in test [2] was 105% (inactive). Also, the differential viability (reversal) in test [6] (H69AR cells + 2 uM doxorubicin) was 14.4% (inactive). Besides, the inhibition was -3.55% (inactive) in test [7] and -1.67% (inactive) in test [8].
For the molecule `CC1Cc2cc(/C(O)=C3/C(=O)C(=O)N(CCN4CCOCC4)C3c3cccc(O)c3)ccc2O1` (stereo not given), the viability in test [1] was 98.5%; in test [3] it was 98.5% (inactive); in test [4], 98.9% (inactive); in test [5], 106% (inactive); in test [6] (setting [9]) it was 104%; in test [6] (setting [10]), 106%. Further, the Her2 level in test [2] was 120% (inactive). Moreover, the differential viability (reversal) in test [6] (H69AR cells + 2 uM doxorubicin) is 2.56% (inactive). The results for the inhibition in test [7] and in test [8] were 3.2% (inactive) and -5.32% (inactive), respectively.
On to `N#CC1=C(N)Oc2n[nH]c(-c3ccncc3)c2C1c1ccsc1` (stereo not given), for which the viability in test [1] was 88%; in test [3], 88% (inactive); in test [4], 113% (inactive); in test [5], 87.7% (inactive); in test [6] (setting [9]), 94.2%; in test [6] (setting [10]), 87.7%. Moreover, the Her2 level in test [2] is 95% (inactive). Besides, the differential viability (reversal) in test [6] (H69AR cells + 2 uM doxorubicin) was -6.48% (inactive). For the same molecule, the inhibition in test [7] is 0.53% (inactive); in test [8], -4% (inactive).
`COc1ccc(CC(=O)OCC(=O)NC(=O)NC2CCCCC2)cc1`: the viability in test [1] was 96.5%; in test [3], 96.5% (inactive); in test [4], 100% (inactive); in test [5], 92.4% (inactive); in test [6] (setting [9]), 93%; in test [6] (setting [10]) it was 92.4%. Besides, the Her2 level in test [2] is 94% (inactive). Moreover, the differential viability (reversal) in test [6] (H69AR cells + 2 uM doxorubicin) was -0.595% (inactive). Moreover, the inhibition is -5.13% (inactive) in test [7] and -0.73% (inactive) in test [8].
